For orientation: Ki means the equilibrium dissociation constant of an inhibitor or competing ligand from its target.

Structures are written as SMILES.

In test [1] the target is T1, Cathepsin F (Homo sapiens, UniProt Q9UBX1).
T1 sequence (Q9UBX1 whole entry): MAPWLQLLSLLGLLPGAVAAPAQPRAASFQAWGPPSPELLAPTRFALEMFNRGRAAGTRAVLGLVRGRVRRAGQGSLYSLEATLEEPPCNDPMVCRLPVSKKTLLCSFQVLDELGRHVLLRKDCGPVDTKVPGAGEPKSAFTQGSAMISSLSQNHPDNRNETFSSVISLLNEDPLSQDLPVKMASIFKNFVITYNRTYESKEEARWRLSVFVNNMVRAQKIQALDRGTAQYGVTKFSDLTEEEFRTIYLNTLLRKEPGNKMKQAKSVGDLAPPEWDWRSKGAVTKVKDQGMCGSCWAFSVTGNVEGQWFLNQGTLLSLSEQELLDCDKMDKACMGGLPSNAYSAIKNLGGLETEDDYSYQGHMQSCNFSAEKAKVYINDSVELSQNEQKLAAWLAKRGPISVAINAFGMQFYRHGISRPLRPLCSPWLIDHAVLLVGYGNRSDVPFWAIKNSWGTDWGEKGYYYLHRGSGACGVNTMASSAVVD
In words: Inhibition of human recombinant cathepsin F using Z-Phe-Arg-AMC as substrate by fluorimetric analysis. Summed up: (§1)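 Human enzyme activity was followed with a chromogenic or fluorogenic peptide substrate, in duplicate experiments at five or more inhibitor concentrations. Mean steady-state rates were plotted against inhibitor concentration and fitted by nonlinear regression to give IC50. IC50 was then corrected to zero substrate concentration to give Ki. Standard errors of the regression are reported.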

Test [2] deals with T2, Procathepsin L (Homo sapiens, UniProt P07711). In words: Inhibition of human cathepsin L using Z-Phe-Arg-pNA as substrate by spectrophotometric analysis. To be noted: TDE = time-dependent effect. Put shortly: as §1
Target sequence in this assay (P07711 114-333 limits assumed): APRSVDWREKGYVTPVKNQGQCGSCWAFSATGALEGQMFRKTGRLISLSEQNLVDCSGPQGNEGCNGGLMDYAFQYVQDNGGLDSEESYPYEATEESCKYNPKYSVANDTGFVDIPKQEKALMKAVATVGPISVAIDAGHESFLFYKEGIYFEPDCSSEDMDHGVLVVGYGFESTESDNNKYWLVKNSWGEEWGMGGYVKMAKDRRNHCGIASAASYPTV
In test [3] the target is T3, Cathepsin K (Homo sapiens) (UniProt P43235).
T3 sequence (whole entry): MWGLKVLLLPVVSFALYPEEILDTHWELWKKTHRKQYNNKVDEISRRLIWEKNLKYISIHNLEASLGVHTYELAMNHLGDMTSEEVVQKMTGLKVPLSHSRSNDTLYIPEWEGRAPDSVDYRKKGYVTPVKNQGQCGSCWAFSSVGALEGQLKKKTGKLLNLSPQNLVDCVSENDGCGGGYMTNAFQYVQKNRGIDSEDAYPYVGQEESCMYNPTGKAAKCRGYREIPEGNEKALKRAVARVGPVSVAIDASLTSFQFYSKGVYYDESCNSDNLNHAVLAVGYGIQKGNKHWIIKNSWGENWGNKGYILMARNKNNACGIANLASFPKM
In words: Inhibition of human cathepsin K using Z-Leu-Arg-AMC as substrate by fluorimetric analysis. To be noted: TDE = time-dependent effect. Summed up: as §1

Test [4] deals with T4, Cathepsin B (Homo sapiens, UniProt P07858). In words: Inhibition of human cathepsin B using Z-Arg-Arg-pNA as substrate by spectrophotometric analysis. To be noted: TDE = time-dependent effect. Summed up: as §1
In test [5] the target is T2, Procathepsin L. In words: Inhibition of human cathepsin L using Z-Phe-Arg-pNA as substrate after 80 mins by spectrophotometric analysis.
Target sequence in this assay (P07711 whole entry): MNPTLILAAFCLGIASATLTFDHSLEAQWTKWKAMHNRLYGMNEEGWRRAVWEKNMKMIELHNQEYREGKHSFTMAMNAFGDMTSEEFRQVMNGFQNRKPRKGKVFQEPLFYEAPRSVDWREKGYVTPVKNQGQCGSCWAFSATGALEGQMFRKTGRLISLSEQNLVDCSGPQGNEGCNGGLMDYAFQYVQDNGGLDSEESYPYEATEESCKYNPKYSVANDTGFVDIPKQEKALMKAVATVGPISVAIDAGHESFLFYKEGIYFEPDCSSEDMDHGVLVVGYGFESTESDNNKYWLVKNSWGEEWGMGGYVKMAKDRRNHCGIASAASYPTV
Test [6] concerns the target T5, Cathepsin S (Homo sapiens, UniProt P25774). In words: Inhibition of human cathepsin S using Z-Phe-Val-Arg-pNA as substrate after 80 mins by spectrophotometric analysis.
The target in test [7] is T6, Cathepsin K (Homo sapiens, UniProt P43235).
T6 sequence (P43235 whole entry): T3 sequence (whole entry)
In words: Inhibition of human cathepsin K using Z-Leu-Arg-AMC as substrate after 80 mins by fluorimetric analysis.

For test [8], the target named is T4, Cathepsin B. In words: Inhibition of human cathepsin B using Z-Arg-Arg-pNA as substrate after 80 mins by spectrophotometric analysis.
Test [9] deals with T5, Cathepsin S. In words: Inhibition of human cathepsin S using Z-Phe-Val-Arg-pNA as substrate after 10 mins by spectrophotometric analysis.
The target of test [10] is T6, Cathepsin K. In words: Inhibition of human cathepsin K using Z-Leu-Arg-AMC as substrate after 10 mins by fluorimetric analysis.
Test [11] has as its target T4, Cathepsin B. In words: Inhibition of human cathepsin B using Z-Arg-Arg-pNA as substrate after 10 mins by spectrophotometric analysis.
Test [12] has as its target T1, Cathepsin F. In words: Inhibition of human recombinant cathepsin F using Z-Phe-Arg-AMC as substrate after 8 min by fluorimetric analysis.
Test [13] deals with T2, Procathepsin L. In words: Inhibition of human cathepsin L using Z-Phe-Arg-pNA as substrate after 10 mins by spectrophotometric analysis.
Target sequence in this assay (P07711 whole entry): as above

T5 sequence (P25774 whole entry): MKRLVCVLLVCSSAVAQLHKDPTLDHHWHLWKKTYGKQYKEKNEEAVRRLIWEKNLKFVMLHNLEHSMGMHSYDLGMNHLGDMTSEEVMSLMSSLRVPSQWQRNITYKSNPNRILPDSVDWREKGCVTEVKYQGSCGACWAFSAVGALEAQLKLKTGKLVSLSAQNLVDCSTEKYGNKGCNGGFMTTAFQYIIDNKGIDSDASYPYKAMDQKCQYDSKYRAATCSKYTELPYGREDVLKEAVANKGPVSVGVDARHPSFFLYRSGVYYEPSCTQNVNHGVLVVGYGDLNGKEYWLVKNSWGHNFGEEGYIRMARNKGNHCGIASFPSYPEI

Take `CC(C)CS(=O)(=O)C[C@H](NC(=O)c1ccccc1)C(=O)N(C)N(C)C#N`: the inhibition constant Ki at Cathepsin F [1] is 0.021 µM; on Procathepsin L [5], 0.015 µM; at Cathepsin S [6] it was 0.00055 µM; at Cathepsin K [7], 0.00066 µM; at Cathepsin B [8] it was 0.0058 µM. Moreover, the inhibition result (on Procathepsin L [2]; in test [3]; on Cathepsin B [4]) was “tde” each time.
Turning to `CC(C)CS(=O)(=O)C[C@H](NC(=O)c1ccccc1)C(=O)NCC#N`, the Ki at Cathepsin S [9] was 0.033 µM; at Cathepsin K [10], > 40 µM; at Cathepsin B [11] it was 24 µM; on Cathepsin F [12] it was > 40 µM; on Procathepsin L [13] it was 37 µM.
Turning to `CC(C)CS(=O)(=O)CC(NC(=O)c1ccccc1)C(=O)NCC#N` (racemic), the Ki at Cathepsin S [9] is 0.04 µM; at Cathepsin K [10], > 40 µM; at Cathepsin B [11], 40 µM; at Cathepsin F [12], > 40 µM; at Procathepsin L [13] it was > 40 µM.
Consider `CC(C)CS(=O)(=O)CC(NC(=O)c1cccs1)C(=O)NCC#N` (racemic), for which the Ki on Cathepsin S [9] was 0.045 µM; on Cathepsin K [10], > 40 µM; at Cathepsin B [11] it was 24 µM; at Cathepsin F [12] it was > 40 µM; at Procathepsin L [13], > 40 µM.
Consider `CC(C)CS(=O)(=O)CC(NC(=O)c1ccc(-c2ccccc2)s1)C(=O)NCC#N` (racemic), for which the Ki on Cathepsin S [9] was 0.061 µM; on Cathepsin K [10], > 4 µM; on Cathepsin B [11], 5.1 µM; at Cathepsin F [12] it was > 4 µM; on Procathepsin L [13] it was > 4 µM.
Consider `CC(C)CS(=O)(=O)CC(NC(=O)c1cc(-c2ccccc2)cs1)C(=O)NCC#N` (racemic), for which the Ki on Cathepsin S [9] is 0.06 µM; at Cathepsin K [10], > 4 µM; on Cathepsin B [11] it was 6.4 µM; on Cathepsin F [12], > 4 µM; on Procathepsin L [13], > 4 µM.
For `CC(C)CS(=O)(=O)CC(NC(=O)c1ccc(-c2ccsc2)s1)C(=O)NCC#N` (racemic), the Ki at Cathepsin S [9] was 0.061 µM; on Cathepsin K [10], > 4 µM; on Cathepsin B [11] it was 5.4 µM; on Cathepsin F [12], > 4 µM; on Procathepsin L [13], > 4 µM.
Take `CC(C)CS(=O)(=O)CC(NC(=O)c1ccc(-c2nnn[nH]2)s1)C(=O)NCC#N` (racemic): the Ki on Cathepsin S [9] is 0.076 µM; on Cathepsin K [10] it was > 4 µM; at Cathepsin B [11], 34 µM; at Cathepsin F [12], > 4 µM; at Procathepsin L [13], > 4 µM.
Consider `CC(C)CS(=O)(=O)CC(NC(=O)c1ccc(-c2cccs2)cc1)C(=O)NCC#N` (racemic), for which the Ki was 0.2 µM on Cathepsin S [9]; > 4 µM on Cathepsin K [10]; 3.9 µM on Cathepsin B [11]; > 4 µM at Cathepsin F [12]; > 4 µM at Procathepsin L [13].
In the case of `CC(C)CS(=O)(=O)CC(NC(=O)c1ccc(-c2cccs2)s1)C(=O)NCC#N` (racemic), the Ki on Cathepsin S [9] was 0.094 µM; on Cathepsin K [10] it was 1.1 µM; at Cathepsin B [11], 3.4 µM; at Cathepsin F [12] it was 3.2 µM; on Procathepsin L [13] it was > 4 µM.
`CC(C)CS(=O)(=O)CC(NC(=O)c1cc2ccccc2s1)C(=O)NCC#N` (racemic): the Ki at Cathepsin S [9] was 0.089 µM; on Cathepsin K [10], > 4 µM; at Cathepsin B [11], 6.8 µM; on Cathepsin F [12], > 4 µM; at Procathepsin L [13] it was > 4 µM.
As for `CC(C)CS(=O)(=O)CC(NC(=O)c1cc2ccsc2s1)C(=O)NCC#N` (racemic), the Ki at Cathepsin S [9] is 0.1 µM; at Cathepsin K [10] it was > 4 µM; on Cathepsin B [11], 7.2 µM; on Cathepsin F [12], > 4 µM; at Procathepsin L [13] it was > 4 µM.
